# Calls of active or inactive are those of the source. The rule behind the calls is not given here.
# Assays:
# A549 [1] = assay: Cytotoxicity against human A549 cells assessed as cell growth inhibition after 48 hrs by MTT assay; assay type: functional, cell-based; details: A549, 48 h
# MCF7 = assay: Cytotoxicity against human MCF7 cells assessed as cell growth inhibition after 48 hrs by MTT assay; assay type: functional, cell-based; details: MCF7, 48 h
# Bel-7402 = assay: Cytotoxicity against human Bel7402 cells assessed as cell growth inhibition after 48 hrs by MTT assay; assay type: functional, cell-based; details: Bel-7402, 48 h
# K562 = assay: Cytotoxicity against human K562 cells assessed as cell growth inhibition after 48 hrs by MTT assay; assay type: functional, cell-based; details: K562, 48 h
# L02 = assay: Cytotoxicity against human LO2 cells assessed as cell growth inhibition after 48 hrs by MTT assay; assay type: cell-based; details: L02, 48 h
# A549/TR = assay: Cytotoxicity against human A549/T cells assessed as cell growth inhibition after 48 hrs by MTT assay; assay type: functional, cell-based
# NCI/ADR-RES = assay: Cytotoxicity against human MCF7/ADR cells assessed as cell growth inhibition after 48 hrs by MTT assay; assay type: functional, cell-based
# Bel7402/5-FU = assay: Cytotoxicity against human Bel7402/5-FU cells assessed as cell growth inhibition after 48 hrs by MTT assay; assay type: functional, cell-based
# K562/Adr = assay: Cytotoxicity against human K562/ADR cells assessed as cell growth inhibition after 48 hrs by MTT assay; assay type: functional, cell-based
# A549 [2] = assay: Induction of apoptosis in human A549 cells assessed as stimulation of intracellular calcium influx by measuring fluorescence intensity at 10 to 15 uM after 48 hrs by Fluo-3/AM probe based flow cytometry analysis; assay type: functional, cell-based
# How it was run: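 Cells were seeded in six-well plates for 24 h, then treated at 0, 10 or 15 μM for 48 h. They were harvested, washed three times in serum-free RPMI 1640 and loaded with Fluo-3 AM (0.5 μM) for 60 min. After two washes and resuspension in serum-free medium, fluorescence was measured immediately by flow cytometry.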
# A549 [3] = assay: Induction of apoptosis in human A549 cells assessed as stimulation of ROS generation at 20 uM after 48 hrs by DCFH-DA staining-based flow cytometric analysis (reference value: 42.5 %); assay type: functional
# A549 [4] = assay: Induction of apoptosis in human A549 cells assessed as stimulation of ROS generation at 25 uM after 48 hrs by DCFH-DA staining-based flow cytometric analysis (reference value: 42.5 %); assay type: functional
# A549 [5] = assay: Induction of cell cycle arrest in human A549 cells assessed as accumulation at G1 phase at 10 uM after 48 hrs by RNase/propidium iodide staining based flow cytometry analysis (reference value: 70.63 %); assay type: functional
# How it was run: (§1)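 A549 cells were grown in dishes for 24 h, then treated at 0, 10, 15 or 20 μM for 48 h. Cells were washed in cold PBS, fixed in cold 75% ethanol and held at −20 °C for 36 h. They were then treated with RNase A (100 μg mL–1) for 30 min and stained with propidium iodide (1 mg mL–1 stock) for 10 min in the dark before flow cytometry.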
# A549 [6] = assay: Induction of cell cycle arrest in human A549 cells assessed as accumulation at G2 phase at 10 uM after 48 hrs by RNase/propidium iodide staining based flow cytometry analysis (reference value: 5.14 %); assay type: functional; how it was run: as §1
# A549 [7] = assay: Induction of cell cycle arrest in human A549 cells assessed as accumulation at S phase at 10 uM after 48 hrs by RNase/propidium iodide staining based flow cytometry analysis (reference value: 24.23 %); assay type: functional; how it was run: as §1
# A549 [8] = assay: Induction of cell cycle arrest in human A549 cells assessed as accumulation at G1 phase at 15 uM after 48 hrs by RNase/propidium iodide staining based flow cytometry analysis (reference value: 70.63 %); assay type: functional; how it was run: as §1
# A549 [9] = assay: Induction of cell cycle arrest in human A549 cells assessed as accumulation at G2 phase at 15 uM after 48 hrs by RNase/propidium iodide staining based flow cytometry analysis (reference value: 5.14 %); assay type: functional; how it was run: as §1
# A549 [10] = assay: Induction of cell cycle arrest in human A549 cells assessed as accumulation at S phase at 15 uM after 48 hrs by RNase/propidium iodide staining based flow cytometry analysis (reference value: 24.23 %); assay type: functional; how it was run: as §1
# A549 [11] = assay: Induction of cell cycle arrest in human A549 cells assessed as accumulation at G1 phase at 20 uM after 48 hrs by RNase/propidium iodide staining based flow cytometry analysis (reference value: 70.63 %); assay type: functional; how it was run: as §1
# A549 [12] = assay: Induction of cell cycle arrest in human A549 cells assessed as accumulation at G2 phase at 20 uM after 48 hrs by RNase/propidium iodide staining based flow cytometry analysis (reference value: 5.14 %); assay type: functional; how it was run: as §1
# A549 [13] = assay: Induction of cell cycle arrest in human A549 cells assessed as accumulation at S phase at 20 uM after 48 hrs by RNase/propidium iodide staining based flow cytometry analysis (reference value: 24.23 %); assay type: functional; how it was run: as §1
# A549 [14] = assay: Induction of apoptosis in human A549 cells assessed as early apoptotic cells at 10 uM after 48 hrs by AnnexinV-FITC/propidium iodide staining based flow cytometry analysis (reference value: 0.99 %); assay type: functional
# A549 [15] = assay: Induction of apoptosis in human A549 cells assessed as late apoptotic cells at 10 uM after 48 hrs by AnnexinV-FITC/propidium iodide staining based flow cytometry analysis (reference value: 4.19 %); assay type: functional
# A549 [16] = assay: Induction of apoptosis in human A549 cells assessed as early apoptotic cells at 15 uM after 48 hrs by AnnexinV-FITC/propidium iodide staining based flow cytometry analysis (reference value: 0.99 %); assay type: functional
# A549 [17] = assay: Induction of apoptosis in human A549 cells assessed as late apoptotic cells at 15 uM after 48 hrs by AnnexinV-FITC/propidium iodide staining based flow cytometry analysis (reference value: 4.19 %); assay type: functional
# A549 [18] = assay: Induction of apoptosis in human A549 cells assessed as early apoptotic cells at 20 uM after 48 hrs by AnnexinV-FITC/propidium iodide staining based flow cytometry analysis (reference value: 0.99 %); assay type: functional
# A549 [19] = assay: Induction of apoptosis in human A549 cells assessed as late apoptotic cells at 20 uM after 48 hrs by AnnexinV-FITC/propidium iodide staining based flow cytometry analysis (reference value: 4.19 %); assay type: functional
# A549 [20] = assay: Induction of apoptosis in human A549 cells assessed as activation of caspase-8 at 10 uM using FITC-DEVD-FMK as substrate after 48 hrs by flow cytometric analysis (reference value: 9.76 %); assay type: functional
# A549 [21] = assay: Induction of apoptosis in human A549 cells assessed as activation of caspase-8 at 15 uM using FITC-DEVD-FMK as substrate after 48 hrs by flow cytometric analysis (reference value: 9.76 %); assay type: functional
# A549 [22] = assay: Induction of apoptosis in human A549 cells assessed as activation of caspase-8 at 20 uM using FITC-DEVD-FMK as substrate after 48 hrs by flow cytometric analysis (reference value: 9.76 %); assay type: functional
# A549 [23] = assay: Induction of apoptosis in human A549 cells assessed as activation of caspase-3 at 10 uM using FITC-DEVD-FMK as substrate after 48 hrs by flow cytometric analysis (reference value: 5.99 %); assay type: functional
# A549 [24] = assay: Induction of apoptosis in human A549 cells assessed as activation of caspase-3 at 15 uM using FITC-DEVD-FMK as substrate after 48 hrs by flow cytometric analysis (reference value: 5.99 %); assay type: functional
# A549 [25] = assay: Induction of apoptosis in human A549 cells assessed as activation of caspase-3 at 20 uM using FITC-DEVD-FMK as substrate after 48 hrs by flow cytometric analysis (reference value: 5.99 %); assay type: functional
structure (smiles),measurement,setting,value
CC1(C)[C@@H](O)CC[C@]2(C)[C@H]3C(=O)C=C4[C@@H]5C[C@@](C)(C(=O)OCCCCCCCCn6cc(F)c(=O)[nH]c6=O)CC[C@]5(C)CC[C@@]4(C)[C@]3(C)CC[C@@H]12,IC50,A549 [1],15.7 µM
same,IC50,MCF7,12.9 µM
same,IC50,Bel-7402,21 µM
same,IC50,K562,9.8 µM
same,IC50,L02,20.9 µM
same,IC50,A549/TR,20.7 µM
same,IC50,NCI/ADR-RES,23.4 µM
same,IC50,Bel7402/5-FU,19.8 µM
same,IC50,K562/Adr,27 µM
same,Activity,A549 [2],Active
same,Activity,A549 [3],40.5%
same,Activity,A549 [4],34.9%
same,Activity,A549 [5],73.61%
same,Activity,A549 [6],5.58%
same,Activity,A549 [7],20.81%
same,Activity,A549 [8],76.07%
same,Activity,A549 [9],4.27%
same,Activity,A549 [10],19.66%
same,Activity,A549 [11],92.18%
same,Activity,A549 [12],2.81%
same,Activity,A549 [13],5.01%
same,Activity,A549 [14],1.61%
same,Activity,A549 [15],5.43%
same,Activity,A549 [16],2.71%
same,Activity,A549 [17],31.91%
same,Activity,A549 [18],3.5%
same,Activity,A549 [19],46.4%
same,Activity,A549 [20],9.26%
same,Activity,A549 [21],12.7%
same,Activity,A549 [22],32.4%
same,Activity,A549 [23],24.5%
same,Activity,A549 [24],50.9%
same,Activity,A549 [25],64.7%
